According to ChEMBL document CHEMBL4477235, “Evolution of a Novel, Orally Bioavailable Series of PI3Kδ Inhibitors from an Inhaled Lead for the Treatment of Respiratory Disease” (J Med Chem, 2016):
Values after ≈ are worked out from the molar mass of the structure shown.

Legend:
[1] = species on record: Homo sapiens; assay: Selectivity ratio of IC50 for PI3Kalpha (unknown origin) to IC50 for PI3Kdelta (unknown origin)
Procedure, shortened: (§1)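 Ratio of each isoform's HTRF IC50 to the PI3Kδ HTRF IC50. Enzymes were preincubated 15 min with 4-fold compound dilutions in HEPES pH 7.0, MgCl2, DTT buffer. […] PIP2 was 5 µM for δ and 8 µM for α/β/γ. 60 min reaction, then EDTA quench with GRP-1 PH domain/APC/Eu detection. Four-parameter fit.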

[2] = species on record: Homo sapiens; assay: Selectivity ratio of IC50 for PI3Kbeta (unknown origin) to IC50 for PI3Kdelta (unknown origin); procedure, shortened: as §1
[3] = species on record: Homo sapiens; assay: Selectivity ratio of IC50 for PI3Kgamma (unknown origin) to IC50 for PI3Kdelta (unknown origin); procedure, shortened: as §1
[4] = Clearance in rat liver microsomes at 0.5 uM measured up to 30 mins by LC-MS/MS analysis; format: ADME, Microsome; conditions: 0.5 h
Procedure, shortened: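 Rat liver microsomes (0.5 mg protein/mL) prewarmed 10 min at 37 °C, started with NADPH regeneration system. Final compound 0.5 μM. Sampled at 0, 3, 6, 12 and 30 min into acetonitrile with internal standard. Peak area ratios by LC–MS/MS fitted to log-linear decline. Clearance scaled by protein concentration, incubation volume and 52.5 mg microsomal protein/g liver.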

[5] = Clearance in mouse liver microsomes at 0.5 uM measured up to 30 mins by LC-MS/MS analysis; format: ADME, Microsome; conditions: 0.5 h
[6] = Clearance in human liver microsomes at 0.5 uM measured up to 30 mins by LC-MS/MS analysis; format: ADME, Microsome; conditions: 0.5 h
[7] = AUC(infinity) in Sprague-Dawley rat at 3 mg/kg, po measured up to 7 hrs by LC-MS/MS analysis; format: ADME, organism-based; parameters: dose 3 mg/kg, time infinity, route oral; conditions: in vivo
Procedure, shortened: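 Male Sprague Dawley rats (n = 2/route), oral dose in DMSO/PEG200/water (5:45:50 v/v/v) at 6 mL/kg. Serial tail-vein bleeds over 0–7 h. Parent compound quantified by LC–MS/MS. Parameters from noncompartmental analysis.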

[8] = Half life in Sprague-Dawley rat at 1 mg/kg, iv by LC-MS/MS analysis; format: ADME, organism-based; conditions: in vivo
Procedure, shortened: (§2)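 Male Sprague Dawley rats (n = 2/route), intravenous dose as a solution in DMSO/PEG200/water (5:45:50 v/v/v) at 2 mL/kg. Serial tail-vein blood sampling over 0–7 h. LC–MS/MS quantification of parent. Noncompartmental analysis.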

[9] = Oral bioavailability in Sprague-Dawley rat at 3 mg/kg measured up to 7 hrs by LC-MS/MS analysis; format: ADME, organism-based; conditions: in vivo; for F: 7 h
Procedure, shortened: (§3)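 Male Sprague Dawley rats, n = 2 per route, were dosed discretely at 3 mg/kg orally or 1 mg/kg intravenously. The dosing solution was DMSO/PEG200/water (5:45:50 v/v/v). Serial tail-vein blood samples were taken over 0–7 h, and parent compound was quantified by LC–MS/MS. Parameters were estimated by noncompartmental analysis.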

[10] = Volume of distribution at steady state in Sprague-Dawley rat at 3 mg/kg, po or 1 mg/kg, iv measured up to 7 hrs by LC-MS/MS analysis; format: ADME, organism-based; conditions: in vivo, read-out: Vdss; procedure, shortened: as §3
[11] = target: Albumin (Homo sapiens, UniProt P02768); assay: Binding affinity to human serum albumin by HPLC analysis; format: ADME; conditions: read-out: PB (converted)
Sequence of Albumin (P02768 whole entry): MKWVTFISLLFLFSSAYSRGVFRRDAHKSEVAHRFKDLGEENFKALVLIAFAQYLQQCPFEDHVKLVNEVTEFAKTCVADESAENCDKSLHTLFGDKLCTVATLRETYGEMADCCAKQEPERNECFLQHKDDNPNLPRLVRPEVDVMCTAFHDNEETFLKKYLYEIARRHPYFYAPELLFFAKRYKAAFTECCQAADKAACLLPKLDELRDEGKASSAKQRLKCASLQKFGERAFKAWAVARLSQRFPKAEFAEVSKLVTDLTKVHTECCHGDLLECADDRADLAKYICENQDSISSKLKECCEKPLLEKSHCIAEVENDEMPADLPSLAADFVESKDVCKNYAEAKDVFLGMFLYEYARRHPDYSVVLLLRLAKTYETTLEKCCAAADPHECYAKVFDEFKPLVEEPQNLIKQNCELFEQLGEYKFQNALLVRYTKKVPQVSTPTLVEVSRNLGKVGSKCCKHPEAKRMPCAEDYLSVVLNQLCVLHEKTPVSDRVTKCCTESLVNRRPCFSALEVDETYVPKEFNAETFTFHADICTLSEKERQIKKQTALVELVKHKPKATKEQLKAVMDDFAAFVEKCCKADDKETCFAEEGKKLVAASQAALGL

[12] = Kinetic solubility in phosphate buffered saline at pH 7.4 after 1 hr by chemiluminescent nitrogen detection method; format: physicochemical; conditions: read-out: Kinetic_solubility
Procedure, shortened: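 The sample was then filtered, and the filtrate was quantified by calibrated flow-injection chemiluminescent nitrogen detection. Standard error was ±30 µM, and the upper limit was 500 µM from the 10 mM stock.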

[13] = target: Phosphatidylinositol 4,5-bisphosphate 3-kinase catalytic subunit delta isoform (Homo sapiens) (UniProt O00329); assay: Ratio of IC50 for PI3Kdelta in human PBMC to IC50 for PI3Kdelta (unknown origin)
[14] = target: T1, Phosphatidylinositol 4,5-bisphosphate 3-kinase catalytic subunit delta isoform (Homo sapiens, UniProt O00329)
T1 sequence (O00329 whole entry): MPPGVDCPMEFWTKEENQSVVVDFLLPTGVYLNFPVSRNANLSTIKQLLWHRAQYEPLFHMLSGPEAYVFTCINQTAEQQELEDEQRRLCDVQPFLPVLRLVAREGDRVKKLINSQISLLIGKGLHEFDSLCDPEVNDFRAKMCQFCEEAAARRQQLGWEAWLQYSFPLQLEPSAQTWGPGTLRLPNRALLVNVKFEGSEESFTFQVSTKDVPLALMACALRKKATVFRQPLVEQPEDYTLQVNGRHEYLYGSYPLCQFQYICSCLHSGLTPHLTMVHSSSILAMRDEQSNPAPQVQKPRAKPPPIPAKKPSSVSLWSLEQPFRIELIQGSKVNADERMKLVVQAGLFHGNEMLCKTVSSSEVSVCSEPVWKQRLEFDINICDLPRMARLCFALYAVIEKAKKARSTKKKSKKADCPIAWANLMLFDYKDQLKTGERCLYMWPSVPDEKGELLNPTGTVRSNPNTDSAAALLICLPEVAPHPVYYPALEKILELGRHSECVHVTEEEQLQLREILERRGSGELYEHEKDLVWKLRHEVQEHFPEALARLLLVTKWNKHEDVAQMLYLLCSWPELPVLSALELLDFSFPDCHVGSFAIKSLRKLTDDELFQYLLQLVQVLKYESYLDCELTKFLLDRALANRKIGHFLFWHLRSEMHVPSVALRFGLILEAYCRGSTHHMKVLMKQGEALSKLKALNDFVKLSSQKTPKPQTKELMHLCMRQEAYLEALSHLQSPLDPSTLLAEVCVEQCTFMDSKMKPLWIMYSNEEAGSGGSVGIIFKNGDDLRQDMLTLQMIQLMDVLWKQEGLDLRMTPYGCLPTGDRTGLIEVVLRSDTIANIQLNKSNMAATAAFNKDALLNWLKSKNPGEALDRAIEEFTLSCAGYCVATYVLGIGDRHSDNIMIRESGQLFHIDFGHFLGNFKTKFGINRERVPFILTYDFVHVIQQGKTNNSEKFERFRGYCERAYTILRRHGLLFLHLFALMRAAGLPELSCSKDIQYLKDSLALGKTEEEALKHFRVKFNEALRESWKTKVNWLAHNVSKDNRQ

[15] = target: T1, Phosphatidylinositol 4,5-bisphosphate 3-kinase catalytic subunit delta isoform; remark: listed apart in the source
[16] = target: Phosphatidylinositol 4,5-bisphosphate 3-kinase catalytic subunit alpha isoform (Homo sapiens, UniProt P42336); assay: Inhibition of PI3Kalpha (unknown origin) using PIP2 as substrate preincubated for 15 mins followed by substrate addition measured after 60 mins in presence of biotin-labeled PIP3 by HTRF assay
Sequence of Phosphatidylinositol 4,5-bisphosphate 3-kinase catalytic subunit alpha isoform (P42336 whole entry, the tested form may be a part, canonical isoform): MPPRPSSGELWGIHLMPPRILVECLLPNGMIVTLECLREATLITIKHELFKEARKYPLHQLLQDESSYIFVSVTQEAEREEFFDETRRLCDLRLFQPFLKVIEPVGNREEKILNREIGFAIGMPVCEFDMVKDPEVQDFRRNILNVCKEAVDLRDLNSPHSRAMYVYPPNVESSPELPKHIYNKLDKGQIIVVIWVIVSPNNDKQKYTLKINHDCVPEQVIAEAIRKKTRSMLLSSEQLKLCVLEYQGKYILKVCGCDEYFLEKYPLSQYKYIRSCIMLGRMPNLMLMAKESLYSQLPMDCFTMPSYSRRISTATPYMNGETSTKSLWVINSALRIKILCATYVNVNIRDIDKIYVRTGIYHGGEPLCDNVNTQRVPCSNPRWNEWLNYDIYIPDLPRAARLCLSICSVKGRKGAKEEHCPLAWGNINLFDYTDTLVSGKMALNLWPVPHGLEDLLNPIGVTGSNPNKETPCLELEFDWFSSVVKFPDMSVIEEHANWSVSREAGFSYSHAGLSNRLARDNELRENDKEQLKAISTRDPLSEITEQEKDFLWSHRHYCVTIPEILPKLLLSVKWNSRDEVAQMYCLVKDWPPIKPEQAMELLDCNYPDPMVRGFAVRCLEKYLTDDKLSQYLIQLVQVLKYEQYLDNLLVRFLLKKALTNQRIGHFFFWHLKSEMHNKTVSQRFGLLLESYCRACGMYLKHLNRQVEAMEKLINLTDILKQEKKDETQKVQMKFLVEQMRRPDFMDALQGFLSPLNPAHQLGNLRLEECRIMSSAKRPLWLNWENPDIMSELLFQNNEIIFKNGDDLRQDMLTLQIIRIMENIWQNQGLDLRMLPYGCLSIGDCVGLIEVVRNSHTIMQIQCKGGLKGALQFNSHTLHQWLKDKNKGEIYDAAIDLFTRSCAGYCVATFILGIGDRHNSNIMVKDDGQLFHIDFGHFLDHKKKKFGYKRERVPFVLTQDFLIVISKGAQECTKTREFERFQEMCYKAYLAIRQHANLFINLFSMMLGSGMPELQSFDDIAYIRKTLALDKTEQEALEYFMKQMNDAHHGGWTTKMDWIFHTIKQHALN
Procedure, shortened: (§4)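 HTRF kinase assay in 50 mM HEPES pH 7.0, 150 mM NaCl, 10 mM MgCl₂, 1 mM DTT. Enzyme preincubated 15 min with 4-fold serially diluted compound. […] Quenched after 60 min with EDTA plus GRP-1 PH domain/streptavidin-APC/Eu-antiGST detection, then equilibrated 60 min in the dark. Data normalized to no-compound and no-enzyme controls. IC50 from four-parameter fit.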

[17] = target: Phosphatidylinositol 4,5-bisphosphate 3-kinase catalytic subunit beta isoform (Homo sapiens, UniProt P42338); assay: Inhibition of PI3Kbeta (unknown origin) using PIP2 as substrate preincubated for 15 mins followed by substrate addition measured after 60 mins in presence of biotin-labeled PIP3 by HTRF assay; procedure, shortened: as §4
Sequence of Phosphatidylinositol 4,5-bisphosphate 3-kinase catalytic subunit beta isoform (P42338 whole entry, canonical isoform): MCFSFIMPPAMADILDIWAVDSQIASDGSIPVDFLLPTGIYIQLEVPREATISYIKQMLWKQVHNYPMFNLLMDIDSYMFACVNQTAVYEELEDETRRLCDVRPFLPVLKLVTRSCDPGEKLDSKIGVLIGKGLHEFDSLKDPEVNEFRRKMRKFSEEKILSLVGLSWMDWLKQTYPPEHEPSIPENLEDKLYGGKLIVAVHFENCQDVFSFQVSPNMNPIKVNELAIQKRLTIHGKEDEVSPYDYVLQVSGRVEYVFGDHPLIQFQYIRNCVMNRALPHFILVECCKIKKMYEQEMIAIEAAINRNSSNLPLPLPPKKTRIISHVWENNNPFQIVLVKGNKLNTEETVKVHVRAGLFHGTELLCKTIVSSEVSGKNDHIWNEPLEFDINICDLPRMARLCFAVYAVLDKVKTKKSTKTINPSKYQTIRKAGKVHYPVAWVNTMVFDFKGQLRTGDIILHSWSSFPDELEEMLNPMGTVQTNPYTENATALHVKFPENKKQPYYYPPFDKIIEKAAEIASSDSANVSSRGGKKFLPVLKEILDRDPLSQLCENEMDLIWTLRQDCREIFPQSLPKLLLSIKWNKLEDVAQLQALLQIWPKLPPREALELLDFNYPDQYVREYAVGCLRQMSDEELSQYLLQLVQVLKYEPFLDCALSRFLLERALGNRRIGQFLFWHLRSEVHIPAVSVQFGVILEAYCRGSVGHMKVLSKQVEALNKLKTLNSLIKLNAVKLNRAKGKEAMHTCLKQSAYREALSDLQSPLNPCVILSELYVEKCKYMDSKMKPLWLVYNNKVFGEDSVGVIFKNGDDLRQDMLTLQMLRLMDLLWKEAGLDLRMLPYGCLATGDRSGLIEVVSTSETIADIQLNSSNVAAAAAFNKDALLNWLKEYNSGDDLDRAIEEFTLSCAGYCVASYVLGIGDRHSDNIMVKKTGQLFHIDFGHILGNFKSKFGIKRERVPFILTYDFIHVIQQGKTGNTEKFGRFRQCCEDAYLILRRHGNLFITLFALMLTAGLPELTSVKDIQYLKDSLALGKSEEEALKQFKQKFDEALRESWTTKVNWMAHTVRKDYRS

[18] = target: Phosphatidylinositol 4,5-bisphosphate 3-kinase catalytic subunit gamma isoform (Homo sapiens, UniProt P48736); assay: Inhibition of PI3Kgamma (unknown origin) using PIP2 as substrate preincubated for 15 mins followed by substrate addition measured after 60 mins in presence of biotin-labeled PIP3 by HTRF assay; procedure, shortened: as §4
Sequence of Phosphatidylinositol 4,5-bisphosphate 3-kinase catalytic subunit gamma isoform (P48736 whole entry, canonical isoform): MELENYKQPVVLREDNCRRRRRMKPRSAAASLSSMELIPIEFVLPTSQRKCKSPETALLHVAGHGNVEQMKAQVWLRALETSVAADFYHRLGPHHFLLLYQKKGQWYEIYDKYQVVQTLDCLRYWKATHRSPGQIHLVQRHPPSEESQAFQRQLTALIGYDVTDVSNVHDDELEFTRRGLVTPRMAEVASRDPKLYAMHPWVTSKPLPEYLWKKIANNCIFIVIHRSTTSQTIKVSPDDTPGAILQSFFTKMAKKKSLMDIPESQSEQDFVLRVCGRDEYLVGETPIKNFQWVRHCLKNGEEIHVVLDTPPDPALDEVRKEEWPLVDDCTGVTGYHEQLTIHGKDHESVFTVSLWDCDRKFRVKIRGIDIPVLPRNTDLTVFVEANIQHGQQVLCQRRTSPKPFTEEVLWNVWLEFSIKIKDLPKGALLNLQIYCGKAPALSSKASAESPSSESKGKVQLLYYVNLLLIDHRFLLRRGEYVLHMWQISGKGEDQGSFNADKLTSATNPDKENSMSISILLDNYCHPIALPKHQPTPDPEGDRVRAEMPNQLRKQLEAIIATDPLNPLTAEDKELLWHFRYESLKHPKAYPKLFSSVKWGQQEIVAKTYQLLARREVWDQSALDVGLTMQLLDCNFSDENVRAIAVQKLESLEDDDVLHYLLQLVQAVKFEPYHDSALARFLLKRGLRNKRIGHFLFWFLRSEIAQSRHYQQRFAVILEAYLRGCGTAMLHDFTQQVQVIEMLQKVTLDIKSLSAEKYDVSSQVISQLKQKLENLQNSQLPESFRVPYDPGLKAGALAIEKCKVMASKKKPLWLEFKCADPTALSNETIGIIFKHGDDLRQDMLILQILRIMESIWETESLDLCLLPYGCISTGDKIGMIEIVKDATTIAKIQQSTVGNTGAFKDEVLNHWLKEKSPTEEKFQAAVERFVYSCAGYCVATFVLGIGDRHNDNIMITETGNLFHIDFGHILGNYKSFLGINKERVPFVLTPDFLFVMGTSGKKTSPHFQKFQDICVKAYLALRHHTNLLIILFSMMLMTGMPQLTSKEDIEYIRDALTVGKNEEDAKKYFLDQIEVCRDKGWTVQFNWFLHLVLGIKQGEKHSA

[19] = Lipophilicity, log D of compound at pH 7.4 by chromatographic method; format: physicochemical; conditions: buffer
[20] = Clearance in Sprague-Dawley rat at 1 mg/kg, iv measured up to 7 hrs by LC-MS/MS analysis; format: ADME, organism-based; conditions: in vivo; procedure, shortened: as §2
[21] = Cmax in Sprague-Dawley rat at 3 mg/kg, po measured up to 7 hrs by LC-MS/MS analysis; format: ADME, organism-based; parameters: dose 3 mg/kg, route oral; conditions: in vivo
[22] = AUC (0 to t) in Sprague-Dawley rat at 3 mg/kg, po measured up to 7 hrs by LC-MS/MS analysis; format: ADME, organism-based; parameters: dose 3 mg/kg, time < 7 hr, route oral; conditions: in vivo
Procedure, shortened: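 Male Sprague Dawley rats were given a single oral dose of 3 mg/kg in DMSO/PEG200/water (5:45:50 v/v/v) at 6 mL/kg, with n = 2 per route. Blood was sampled serially from the tail vein over 0–7 h. Parent compound was quantified by LC–MS/MS, and parameters were derived by noncompartmental analysis.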

Compound | Ratio IC50 [1] | Ratio IC50 [2] | Ratio IC50 [3] | CLH [4] [mL/min/g] | CLH [5] [mL/min/g] | CLH [6] [mL/min/g] | half-life [8] [h] | Vd [10] [L/kg] | fraction unbound [11] | solubility kinetic at 1 h [12] [µg/mL] | IC50 [14] [nM] | chromatographic logD [19] | further results
COc1ncc(-c2cc3c(c(-c4nnc(C)o4)c2)COC3)cc1NS(C)(=O)=O | 5 | 13 | 5 | < 0.5 | 1 | < 0.5 | 0.9 | 0.5 | 0.1 | 195 (≈ 485 µM) | 20 | – | AUC ([7]; 7 h): 1370 ng·h/mL; F [9]: 56%; Ratio IC50 [13]: > 10; IC50 [15]: 200 nM
COc1ncc(-c2cc(NC(=O)c3csc(C)n3)c3cn[nH]c3c2)cc1NS(C)(=O)=O | 63 | 63 | 16 | – | – | – | – | – | – | – | – | – | –
COc1ncc(-c2ccc3c(c2)COC3)cc1NS(C)(=O)=O | 5 | 2.5 | 4 | – | – | – | – | – | – | 92 (≈ 287 µM) | 794 | 3.5 | IC50 [16]: 3980 nM; IC50 [17]: 2000 nM; IC50 [18]: 3160 nM
COc1ncc(-c2ccc3cn[nH]c3c2)cc1NS(C)(=O)=O | – | – | – | – | – | – | – | – | – | 31 (≈ 97.4 µM) | – | 2.6 | IC50 [16]: 7940 nM; IC50 [17]: 7940 nM; IC50 [18]: 2510 nM
COc1ncc(-c2cc3c(c(NC(=O)c4cccc(C)n4)c2)COC3)cc1NS(C)(=O)=O | 50 | 126 | 25 | 1.2 | 1.4 | < 0.5 | 3.4 | 1.6 | 0.07 | 50 (≈ 110 µM) | 5.01 | – | F [9]: 1.5%; Ratio IC50 [13]: > 10; AUCt [22]: 42 ng·h/mL; IC50 [15]: 200 nM

Continued, in another order:

Ratio IC50 [1] | Ratio IC50 [2] | Ratio IC50 [3] | CLH [4] [mL/min/g] | CLH [5] [mL/min/g] | CLH [6] [mL/min/g] | half-life [8] [h] | Vd [10] [L/kg] | fraction unbound [11] | solubility kinetic at 1 h [12] [µg/mL] | IC50 [14] [nM] | chromatographic logD [19] | Compound | further results
4 | 13 | 13 | – | – | – | – | – | – | – | 398 | – | COc1ncc(-c2cc3c(c(NC(C)=O)c2)COC3)cc1NS(C)(=O)=O | –
10 | 20 | 6 | – | – | – | – | – | – | – | 63.1 | – | COc1ncc(-c2cc3c(c(-c4ccccn4)c2)COC3)cc1NS(C)(=O)=O | –
50 | 63 | 25 | – | – | – | – | – | – | – | 7.94 | – | COc1ncc(-c2cc3c(c(NC(=O)c4csc(C)n4)c2)COC3)cc1NS(C)(=O)=O | –
– | – | – | 1.9 | 5.9 | 3.2 | 2.6 | 3.5 | 0.1 | 182 (≈ 355 µM) | – | 3.3 | COc1ncc(-c2cc(-c3ncc(CN4C[C@@H](C)O[C@@H](C)C4)o3)c3cn[nH]c3c2)cc1NS(C)(=O)=O | AUC(0-inf) ([7]; Sprague-Dawley): < 24 ng·h/mL; clearance [20]: 50 mL/min/kg; bioavailability ([9]; Sprague-Dawley): < 2%; Cmax [21]: < 2 ng/mL
